Experimental data: ChEMBL document CHEMBL2424622, “Development of amino-pyrimidine inhibitors of c-Jun N-terminal kinase (JNK): kinase profiling guided optimization of a 1,2,3-benzotriazole lead” (Bioorg Med Chem Lett, 2013)

Columns and labels:
[1] = target: Fibroblast growth factor receptor 2 (Homo sapiens) (UniProt P21802); assay: Competitive binding affinity to FGFR2 (unknown origin) at 10 uM in presence of ATP relative to control
Summary of the method: (§1)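 In vitro ATP-site competition binding assay, part of profiling against a diverse panel of 128 kinases. Each compound was tested at a single concentration of 10 µM. Kinome selectivity was summarized as S15 selectivity scores.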

[2] = target: Epidermal growth factor receptor (Homo sapiens) (UniProt P00533); assay: Competitive binding affinity to EGFR (unknown origin) at 10 uM in presence of ATP relative to control
[3] = target: T1, Cytoplasmic tyrosine-protein kinase BMX (Homo sapiens) (UniProt P51813); assay: Competitive binding affinity to BMX (unknown origin) at 10 uM in presence of ATP relative to control
T1 sequence (whole entry): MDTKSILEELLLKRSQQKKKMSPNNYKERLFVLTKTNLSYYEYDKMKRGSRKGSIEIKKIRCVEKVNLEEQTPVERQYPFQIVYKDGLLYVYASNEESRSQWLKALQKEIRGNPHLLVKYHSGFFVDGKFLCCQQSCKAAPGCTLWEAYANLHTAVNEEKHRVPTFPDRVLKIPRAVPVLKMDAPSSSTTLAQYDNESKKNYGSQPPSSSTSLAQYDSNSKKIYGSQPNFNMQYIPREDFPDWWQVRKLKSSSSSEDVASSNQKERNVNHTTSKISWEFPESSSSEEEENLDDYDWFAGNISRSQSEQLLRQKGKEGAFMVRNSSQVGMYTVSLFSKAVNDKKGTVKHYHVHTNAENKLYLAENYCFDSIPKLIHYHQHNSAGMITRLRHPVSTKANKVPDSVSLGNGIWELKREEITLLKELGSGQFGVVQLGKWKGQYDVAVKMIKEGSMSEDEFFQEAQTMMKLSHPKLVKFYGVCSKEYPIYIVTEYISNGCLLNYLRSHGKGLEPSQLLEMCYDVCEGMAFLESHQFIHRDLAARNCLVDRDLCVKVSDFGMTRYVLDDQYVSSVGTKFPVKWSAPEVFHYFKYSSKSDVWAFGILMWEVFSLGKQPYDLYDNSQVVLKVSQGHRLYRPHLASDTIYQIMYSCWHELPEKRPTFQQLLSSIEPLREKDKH

[4] = target: Epithelial discoidin domain-containing receptor 1 (Homo sapiens) (UniProt Q08345); assay: Competitive binding affinity to DDR1 (unknown origin) at 10 uM in presence of ATP relative to control
[5] = target: Casein kinase II subunit alpha' (Homo sapiens) (UniProt P19784); assay: Competitive binding affinity to CSNK2A2 (unknown origin) at 10 uM in presence of ATP relative to control
Summary of the method: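 In vitro ATP-site competition binding assay across a diverse panel of 128 kinases, with each compound tested at a single concentration. Kinase binding is expressed relative to control.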

[6] = target: T2, Testis-specific serine/threonine-protein kinase 1 (Homo sapiens) (UniProt Q9BXA7); assay: Competitive binding affinity to TSSK1 (unknown origin) at 10 uM in presence of ATP relative to control
T2 sequence (whole entry): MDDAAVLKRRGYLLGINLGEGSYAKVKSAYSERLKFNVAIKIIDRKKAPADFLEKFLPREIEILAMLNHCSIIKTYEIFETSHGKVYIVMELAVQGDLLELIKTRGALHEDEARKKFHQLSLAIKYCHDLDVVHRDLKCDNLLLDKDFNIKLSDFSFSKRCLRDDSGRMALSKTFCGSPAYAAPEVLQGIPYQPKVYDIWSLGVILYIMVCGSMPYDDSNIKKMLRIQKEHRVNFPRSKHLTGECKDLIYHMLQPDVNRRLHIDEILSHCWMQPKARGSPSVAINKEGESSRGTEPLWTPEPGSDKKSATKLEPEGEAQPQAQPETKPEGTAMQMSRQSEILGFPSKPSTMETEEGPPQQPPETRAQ

[7] = target: TRAF2 and NCK-interacting protein kinase (Homo sapiens) (UniProt Q9UKE5); assay: Competitive binding affinity to TNIK (unknown origin) at 10 uM in presence of ATP relative to control
Summary of the method: (§2)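 In vitro ATP-site competition binding assay across a diverse panel of 128 kinases, with compound tested at a single concentration. Kinase selectivity scores (S15) were calculated from the panel profiles.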

[8] = target: Serine/threonine-protein kinase 16 (Homo sapiens, UniProt O75716); assay: Competitive binding affinity to STK16 (unknown origin) at 10 uM in presence of ATP relative to control; summary of the method: as §2
[9] = target: Ribosomal protein S6 kinase alpha-5 (Homo sapiens) (UniProt O75582); assay: Competitive binding affinity to RPS6KA5 kinase domain 1 (unknown origin) at 10 uM in presence of ATP relative to control; summary of the method: as §2
[10] = target: T3, 3-phosphoinositide-dependent protein kinase 1 (Homo sapiens) (UniProt O15530); assay: Competitive binding affinity to PDPK1 (unknown origin) at 10 uM in presence of ATP relative to control; summary of the method: as §2
T3 sequence (whole entry): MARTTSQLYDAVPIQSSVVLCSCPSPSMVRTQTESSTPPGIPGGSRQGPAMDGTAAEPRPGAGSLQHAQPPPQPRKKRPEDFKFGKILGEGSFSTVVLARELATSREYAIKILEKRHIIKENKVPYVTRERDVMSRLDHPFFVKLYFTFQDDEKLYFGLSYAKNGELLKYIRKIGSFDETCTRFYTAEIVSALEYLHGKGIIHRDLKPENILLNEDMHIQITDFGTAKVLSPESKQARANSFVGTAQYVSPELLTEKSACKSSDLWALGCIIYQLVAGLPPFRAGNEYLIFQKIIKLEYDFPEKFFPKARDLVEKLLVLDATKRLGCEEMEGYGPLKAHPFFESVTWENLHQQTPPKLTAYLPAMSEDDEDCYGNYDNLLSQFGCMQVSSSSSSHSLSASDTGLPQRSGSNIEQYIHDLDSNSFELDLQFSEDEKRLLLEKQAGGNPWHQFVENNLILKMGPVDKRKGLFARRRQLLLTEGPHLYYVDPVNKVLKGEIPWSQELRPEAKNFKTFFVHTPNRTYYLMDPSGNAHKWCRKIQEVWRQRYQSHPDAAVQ

[11] = target: Serine/threonine-protein kinase PAK 4 (Homo sapiens) (UniProt O96013); assay: Competitive binding affinity to PAK4 (unknown origin) at 10 uM in presence of ATP relative to control; summary of the method: as §2
[12] = target: Myosin light chain kinase 2, skeletal/cardiac muscle (Homo sapiens) (UniProt Q9H1R3); assay: Competitive binding affinity to MYLK2 (unknown origin) at 10 uM in presence of ATP relative to control; summary of the method: as §2
[13] = target: Mast/stem cell growth factor receptor Kit (Homo sapiens) (UniProt P10721); assay: Competitive binding affinity to KIT (unknown origin) at 10 uM in presence of ATP relative to control; summary of the method: as §1

Structure (SMILES)	inhibition [1] [%]	inhibition [2] [%]	inhibition [3] [%]	inhibition [4] [%]	inhibition [5] [%]	inhibition [6] [%]	inhibition [7] [%]	inhibition [8] [%]	inhibition [9] [%]	inhibition [10] [%]	inhibition [11] [%]	inhibition [12] [%]	inhibition [13] [%]
O[C@H]1CC[C@H](Nc2nccc(-n3nnc4ccccc43)n2)CC1	< 50	< 50	< 50	< 50	< 50	< 50	< 50	< 50	< 50	< 50	< 50	< 50	86
CS(=O)(=O)CCCOc1cccc2c1ccn2-c1ccnc(N[C@H]2CC[C@H](C(=O)N3CCC(O)CC3)CC2)n1								> 85					
O[C@H]1CC[C@H](Nc2nccc(-n3ncc4ccccc43)n2)CC1	< 50	< 50	< 50	< 50	86	< 50	79	81	< 50	< 50	< 50	< 50	91
O[C@H]1CC[C@H](Nc2nccc(-c3n[nH]c4ccccc34)n2)CC1	< 50	< 50	< 50		98		99	100	< 50	97	92	84	98
O[C@H]1CC[C@H](Nc2nccc(-n3ccc4ccccc43)n2)CC1	< 50	< 50	< 50	< 50	< 50	< 50	< 50	< 50	< 50	< 50	< 50	< 50	72
O=C([C@H]1CC[C@H](Nc2nccc(-n3nnc4ccccc43)n2)CC1)N1CCOCC1	< 50	< 50	< 50				< 50	93	< 50	< 50	< 50	< 50	67
N[C@H]1CC[C@H](Nc2nccc(-n3nnc4ccccc43)n2)CC1	< 50	< 50	< 50				92	83	70	< 50	< 50	73	72
